For assay [1], the target named is Receptor-interacting serine/threonine-protein kinase 2 (Homo sapiens) (UniProt O43353). Put plainly: Competitive binding affinity to RIPK2 (unknown origin) at 10 uM in presence of ATP relative to control. Put shortly: (§1)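 In vitro ATP-site competition binding assay across a diverse panel of 128 kinases, with compound tested at a single concentration. Kinase selectivity scores (S15) were calculated from the panel profiles.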

In assay [2] the target is STE20-like serine/threonine-protein kinase (Homo sapiens) (UniProt Q9H2G2). Put plainly: Competitive binding affinity to SLK (unknown origin) at 10 uM in presence of ATP relative to control. The essentials:
as §1

In assay [3] the target is Angiopoietin-1 receptor (Homo sapiens) (UniProt Q02763). Nature of the assay: Competitive binding affinity to TIE2 (unknown origin) at 10 uM in presence of ATP relative to control. Put shortly: as §1
The target of assay [4] is Receptor tyrosine-protein kinase erbB-4 (Homo sapiens) (UniProt Q15303). Put plainly: Competitive binding affinity to ERBB4 (unknown origin) at 10 uM in presence of ATP relative to control. The essentials: (§2)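 In vitro ATP-site competition binding assay, part of profiling against a diverse panel of 128 kinases. Each compound was tested at a single concentration of 10 µM. Kinome selectivity was summarized as S15 selectivity scores.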

Assay [5] concerns the target Serine/threonine-protein kinase 16 (Homo sapiens, UniProt O75716). Nature of the assay: Competitive binding affinity to STK16 (unknown origin) at 10 uM in presence of ATP relative to control. Put shortly: as §1
Assay [6] has as its target c-Jun N-terminal kinase, JNK (Homo sapiens, UniProt P45983+P53779+P45984). Put plainly: Inhibition of JNK in human SW1353 cells assessed as inhibition of TNFalpha-induced c-Jun phosphorylation incubated for 30 mins prior to TNFalpha induction measured after 20 mins. In kind it is cell-based. Put shortly:
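SW1353 cells were stimulated with TNFa, and the read-out was inhibition of phosphorylation of the downstream substrate c-Jun. Values are the mean of at least three experiments.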

For assay [7], the target named is T1, Myotonin-protein kinase (Homo sapiens) (UniProt Q09013).
T1 sequence (whole entry): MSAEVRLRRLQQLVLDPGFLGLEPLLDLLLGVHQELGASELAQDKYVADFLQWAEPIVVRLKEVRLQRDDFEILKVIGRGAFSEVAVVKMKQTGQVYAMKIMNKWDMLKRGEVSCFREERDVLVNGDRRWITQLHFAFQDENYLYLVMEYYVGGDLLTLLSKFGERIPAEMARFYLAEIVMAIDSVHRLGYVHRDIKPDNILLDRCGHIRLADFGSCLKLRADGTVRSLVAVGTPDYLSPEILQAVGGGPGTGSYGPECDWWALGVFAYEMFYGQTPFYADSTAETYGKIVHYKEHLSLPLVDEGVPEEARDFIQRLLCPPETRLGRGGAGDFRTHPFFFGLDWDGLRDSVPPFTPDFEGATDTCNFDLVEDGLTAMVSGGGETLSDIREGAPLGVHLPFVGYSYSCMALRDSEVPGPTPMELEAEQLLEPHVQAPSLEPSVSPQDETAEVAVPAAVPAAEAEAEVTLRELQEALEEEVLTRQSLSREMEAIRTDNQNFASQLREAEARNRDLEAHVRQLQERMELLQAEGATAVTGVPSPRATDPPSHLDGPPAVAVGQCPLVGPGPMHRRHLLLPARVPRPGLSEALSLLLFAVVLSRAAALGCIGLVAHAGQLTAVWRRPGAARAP
Put plainly: Competitive binding affinity to DMPK (unknown origin) at 10 uM in presence of ATP relative to control.

The target of assay [8] is Tyrosine-protein kinase JAK1 (Homo sapiens) (UniProt P23458). Put plainly: Competitive binding affinity to JAK1 kinase domain 1 (unknown origin) at 10 uM in presence of ATP relative to control. Put shortly: as §2
For assay [9], the target named is Serine/threonine-protein kinase PAK 4 (Homo sapiens) (UniProt O96013). Nature of the assay: Competitive binding affinity to PAK4 (unknown origin) at 10 uM in presence of ATP relative to control. Put shortly: as §1
Assay [10] addresses Calcium/calmodulin-dependent protein kinase type II subunit alpha (Homo sapiens) (UniProt Q9UQM7). Put plainly: Competitive binding affinity to CAMK2A (unknown origin) at 10 uM in presence of ATP relative to control.
The target in assay [11] is T2, 3-phosphoinositide-dependent protein kinase 1 (Homo sapiens) (UniProt O15530).
T2 sequence (whole entry): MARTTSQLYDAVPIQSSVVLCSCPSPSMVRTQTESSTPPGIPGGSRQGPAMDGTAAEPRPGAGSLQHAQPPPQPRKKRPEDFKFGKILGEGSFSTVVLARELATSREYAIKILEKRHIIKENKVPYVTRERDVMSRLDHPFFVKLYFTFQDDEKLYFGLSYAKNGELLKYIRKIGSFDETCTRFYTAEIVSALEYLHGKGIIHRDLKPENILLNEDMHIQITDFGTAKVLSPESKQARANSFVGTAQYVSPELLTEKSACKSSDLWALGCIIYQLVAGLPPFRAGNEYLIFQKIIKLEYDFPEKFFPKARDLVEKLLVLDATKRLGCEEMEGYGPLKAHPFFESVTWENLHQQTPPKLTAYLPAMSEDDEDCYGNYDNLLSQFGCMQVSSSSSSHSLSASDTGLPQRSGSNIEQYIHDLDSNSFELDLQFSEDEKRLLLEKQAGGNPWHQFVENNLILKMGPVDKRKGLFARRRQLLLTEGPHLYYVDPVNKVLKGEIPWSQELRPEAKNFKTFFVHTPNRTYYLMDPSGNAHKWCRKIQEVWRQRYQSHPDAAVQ
Put plainly: Competitive binding affinity to PDPK1 (unknown origin) at 10 uM in presence of ATP relative to control. Put shortly: as §1

The target in assay [12] is Fibroblast growth factor receptor 1 (Homo sapiens) (UniProt P11362). Put plainly: Competitive binding affinity to FGFR1 (unknown origin) at 10 uM in presence of ATP relative to control. Put shortly:
as §2

Assay [13] addresses Tyrosine-protein kinase CSK (Homo sapiens) (UniProt P41240). Put plainly: Competitive binding affinity to CSK (unknown origin) at 10 uM in presence of ATP relative to control.
The target in assay [14] is Ribosomal protein S6 kinase alpha-3 (Homo sapiens) (UniProt P51812). Nature of the assay: Competitive binding affinity to RPS6KA3 domain 1 (unknown origin) at 10 uM in presence of ATP relative to control. Put shortly: as §1
Assay [15] addresses Ribosomal protein S6 kinase alpha-2 (Homo sapiens) (UniProt Q15349). Nature of the assay: Competitive binding affinity to RPS6KA2 kinase domain 1 (unknown origin) at 10 uM in presence of ATP relative to control. Put shortly:
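In vitro ATP-site competition binding assay across a diverse panel of 128 kinases, with each compound tested at a single concentration. Kinase binding is expressed relative to control.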

Assay [16] concerns the target Receptor-type tyrosine-protein kinase FLT3 (Homo sapiens) (UniProt P36888). Put plainly: Competitive binding affinity to FLT3 (unknown origin) at 10 uM in presence of ATP relative to control. The essentials: as §2
Assay [17] has as its target Insulin-like growth factor 1 receptor (Homo sapiens) (UniProt P08069). Put plainly: Competitive binding affinity to IGF1R (unknown origin) at 10 uM in presence of ATP relative to control. Put shortly: as §2
Assay [18] addresses Insulin receptor (Homo sapiens) (UniProt P06213). Nature of the assay: Competitive binding affinity to INSR (unknown origin) at 10 uM in presence of ATP relative to control. The essentials:
as §2

Chain of Receptor-interacting serine/threonine-protein kinase 2 (Homo sapiens) (O43353 whole entry): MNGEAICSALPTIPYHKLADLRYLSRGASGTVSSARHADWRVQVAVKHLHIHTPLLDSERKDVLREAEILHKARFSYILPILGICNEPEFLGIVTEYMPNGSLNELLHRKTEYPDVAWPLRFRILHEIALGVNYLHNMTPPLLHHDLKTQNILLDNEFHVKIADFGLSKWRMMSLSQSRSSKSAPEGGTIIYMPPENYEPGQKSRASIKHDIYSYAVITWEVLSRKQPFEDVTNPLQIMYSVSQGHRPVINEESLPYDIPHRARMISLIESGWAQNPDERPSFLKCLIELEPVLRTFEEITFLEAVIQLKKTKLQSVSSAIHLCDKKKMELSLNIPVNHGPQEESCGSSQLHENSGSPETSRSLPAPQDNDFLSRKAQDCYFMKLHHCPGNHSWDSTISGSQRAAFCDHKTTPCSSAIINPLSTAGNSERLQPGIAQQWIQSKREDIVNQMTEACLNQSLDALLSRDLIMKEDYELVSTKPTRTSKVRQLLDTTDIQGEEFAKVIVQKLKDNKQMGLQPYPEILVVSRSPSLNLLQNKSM
Chain of Receptor-type tyrosine-protein kinase FLT3 (Homo sapiens) (P36888 whole entry): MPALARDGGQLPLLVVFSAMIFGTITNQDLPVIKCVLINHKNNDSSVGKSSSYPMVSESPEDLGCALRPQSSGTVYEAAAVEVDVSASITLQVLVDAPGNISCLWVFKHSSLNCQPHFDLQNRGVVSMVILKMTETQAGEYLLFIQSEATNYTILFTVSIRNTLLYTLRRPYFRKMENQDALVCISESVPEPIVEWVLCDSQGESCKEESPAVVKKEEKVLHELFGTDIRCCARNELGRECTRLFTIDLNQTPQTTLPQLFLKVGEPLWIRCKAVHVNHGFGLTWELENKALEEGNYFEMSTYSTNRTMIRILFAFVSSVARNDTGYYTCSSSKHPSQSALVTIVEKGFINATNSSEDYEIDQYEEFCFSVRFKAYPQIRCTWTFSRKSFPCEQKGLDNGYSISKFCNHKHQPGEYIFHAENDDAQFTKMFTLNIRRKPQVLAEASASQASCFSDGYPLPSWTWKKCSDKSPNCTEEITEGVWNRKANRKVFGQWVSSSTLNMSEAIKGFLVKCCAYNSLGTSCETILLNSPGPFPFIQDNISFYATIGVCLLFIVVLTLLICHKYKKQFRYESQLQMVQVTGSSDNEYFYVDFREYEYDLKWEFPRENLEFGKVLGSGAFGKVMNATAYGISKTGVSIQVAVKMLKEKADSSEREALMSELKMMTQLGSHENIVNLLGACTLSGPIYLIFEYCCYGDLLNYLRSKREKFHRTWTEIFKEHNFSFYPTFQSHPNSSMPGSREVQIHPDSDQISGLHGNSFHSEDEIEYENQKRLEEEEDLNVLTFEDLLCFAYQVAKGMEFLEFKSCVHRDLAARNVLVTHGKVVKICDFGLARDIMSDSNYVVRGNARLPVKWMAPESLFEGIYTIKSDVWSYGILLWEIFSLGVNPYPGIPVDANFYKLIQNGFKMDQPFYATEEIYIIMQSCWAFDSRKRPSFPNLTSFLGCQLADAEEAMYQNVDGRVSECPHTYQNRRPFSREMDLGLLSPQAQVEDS
Chain of STE20-like serine/threonine-protein kinase (Homo sapiens) (Q9H2G2 whole entry, looked up): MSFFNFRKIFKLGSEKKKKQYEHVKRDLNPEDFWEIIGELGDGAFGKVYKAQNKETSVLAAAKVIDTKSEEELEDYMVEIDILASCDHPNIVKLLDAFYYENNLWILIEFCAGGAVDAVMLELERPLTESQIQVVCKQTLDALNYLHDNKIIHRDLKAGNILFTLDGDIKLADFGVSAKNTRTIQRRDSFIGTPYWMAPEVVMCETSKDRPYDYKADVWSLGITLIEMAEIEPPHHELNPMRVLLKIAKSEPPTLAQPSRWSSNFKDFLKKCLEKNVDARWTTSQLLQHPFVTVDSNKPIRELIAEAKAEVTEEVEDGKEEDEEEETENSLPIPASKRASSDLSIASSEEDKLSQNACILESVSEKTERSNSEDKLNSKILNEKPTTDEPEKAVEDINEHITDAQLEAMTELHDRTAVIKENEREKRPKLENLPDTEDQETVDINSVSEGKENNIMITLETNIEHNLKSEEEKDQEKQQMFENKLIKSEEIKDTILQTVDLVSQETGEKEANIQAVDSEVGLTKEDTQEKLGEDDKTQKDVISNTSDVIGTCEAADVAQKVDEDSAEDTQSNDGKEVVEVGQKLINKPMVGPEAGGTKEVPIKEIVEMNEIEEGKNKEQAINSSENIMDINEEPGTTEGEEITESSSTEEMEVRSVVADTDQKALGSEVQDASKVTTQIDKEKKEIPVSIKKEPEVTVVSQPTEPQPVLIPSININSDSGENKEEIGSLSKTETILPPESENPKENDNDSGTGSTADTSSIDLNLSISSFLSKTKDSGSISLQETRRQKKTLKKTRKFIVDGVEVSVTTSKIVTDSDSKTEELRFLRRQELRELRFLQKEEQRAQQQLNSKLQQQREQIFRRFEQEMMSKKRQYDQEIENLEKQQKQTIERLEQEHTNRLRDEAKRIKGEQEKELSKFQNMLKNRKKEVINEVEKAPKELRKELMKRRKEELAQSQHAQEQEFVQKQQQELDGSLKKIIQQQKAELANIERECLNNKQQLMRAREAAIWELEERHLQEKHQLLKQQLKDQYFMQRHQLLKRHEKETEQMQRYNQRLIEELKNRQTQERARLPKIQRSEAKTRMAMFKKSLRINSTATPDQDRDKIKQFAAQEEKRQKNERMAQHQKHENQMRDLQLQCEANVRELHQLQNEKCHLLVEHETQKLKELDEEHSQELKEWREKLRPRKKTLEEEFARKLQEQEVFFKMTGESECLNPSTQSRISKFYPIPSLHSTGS
Chain of Ribosomal protein S6 kinase alpha-3 (Homo sapiens) (P51812 whole entry, the tested form may be a part): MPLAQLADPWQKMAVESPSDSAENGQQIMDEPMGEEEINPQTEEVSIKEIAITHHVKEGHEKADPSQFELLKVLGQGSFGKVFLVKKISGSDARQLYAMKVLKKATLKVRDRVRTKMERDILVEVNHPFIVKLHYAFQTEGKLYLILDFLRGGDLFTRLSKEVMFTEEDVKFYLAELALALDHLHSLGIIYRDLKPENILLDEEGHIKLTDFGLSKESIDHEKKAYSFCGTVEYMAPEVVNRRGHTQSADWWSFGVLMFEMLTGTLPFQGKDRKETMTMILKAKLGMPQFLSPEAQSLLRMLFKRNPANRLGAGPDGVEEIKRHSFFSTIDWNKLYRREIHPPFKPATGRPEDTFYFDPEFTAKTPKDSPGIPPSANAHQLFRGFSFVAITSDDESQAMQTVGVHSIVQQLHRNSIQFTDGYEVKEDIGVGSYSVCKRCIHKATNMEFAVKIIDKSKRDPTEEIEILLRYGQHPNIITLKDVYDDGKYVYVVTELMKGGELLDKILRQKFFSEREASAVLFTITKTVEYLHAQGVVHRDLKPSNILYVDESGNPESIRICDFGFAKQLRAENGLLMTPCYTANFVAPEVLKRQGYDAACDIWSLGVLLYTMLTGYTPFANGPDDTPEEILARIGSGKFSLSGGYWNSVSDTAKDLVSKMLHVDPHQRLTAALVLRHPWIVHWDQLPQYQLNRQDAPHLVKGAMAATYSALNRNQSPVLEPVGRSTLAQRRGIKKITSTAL
Chain of Serine/threonine-protein kinase PAK 4 (Homo sapiens) (O96013 whole entry, looked up): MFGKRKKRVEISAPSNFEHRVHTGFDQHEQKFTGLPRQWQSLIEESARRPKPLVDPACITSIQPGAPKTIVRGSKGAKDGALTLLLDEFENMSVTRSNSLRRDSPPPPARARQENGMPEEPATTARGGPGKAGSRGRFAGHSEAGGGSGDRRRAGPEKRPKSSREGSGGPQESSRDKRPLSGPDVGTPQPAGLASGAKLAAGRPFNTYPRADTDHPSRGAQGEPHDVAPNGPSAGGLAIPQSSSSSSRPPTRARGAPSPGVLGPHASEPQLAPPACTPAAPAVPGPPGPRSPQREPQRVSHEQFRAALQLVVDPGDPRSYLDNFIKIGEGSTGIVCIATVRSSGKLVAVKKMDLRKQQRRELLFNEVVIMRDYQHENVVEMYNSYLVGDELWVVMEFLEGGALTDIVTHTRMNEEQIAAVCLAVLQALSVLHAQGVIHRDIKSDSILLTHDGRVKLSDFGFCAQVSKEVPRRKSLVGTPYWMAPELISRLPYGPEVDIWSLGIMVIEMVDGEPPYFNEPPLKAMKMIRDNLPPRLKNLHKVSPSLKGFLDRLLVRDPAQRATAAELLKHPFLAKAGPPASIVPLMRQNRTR
Chain of Ribosomal protein S6 kinase alpha-2 (Homo sapiens) (Q15349 whole entry, the tested form may be a part): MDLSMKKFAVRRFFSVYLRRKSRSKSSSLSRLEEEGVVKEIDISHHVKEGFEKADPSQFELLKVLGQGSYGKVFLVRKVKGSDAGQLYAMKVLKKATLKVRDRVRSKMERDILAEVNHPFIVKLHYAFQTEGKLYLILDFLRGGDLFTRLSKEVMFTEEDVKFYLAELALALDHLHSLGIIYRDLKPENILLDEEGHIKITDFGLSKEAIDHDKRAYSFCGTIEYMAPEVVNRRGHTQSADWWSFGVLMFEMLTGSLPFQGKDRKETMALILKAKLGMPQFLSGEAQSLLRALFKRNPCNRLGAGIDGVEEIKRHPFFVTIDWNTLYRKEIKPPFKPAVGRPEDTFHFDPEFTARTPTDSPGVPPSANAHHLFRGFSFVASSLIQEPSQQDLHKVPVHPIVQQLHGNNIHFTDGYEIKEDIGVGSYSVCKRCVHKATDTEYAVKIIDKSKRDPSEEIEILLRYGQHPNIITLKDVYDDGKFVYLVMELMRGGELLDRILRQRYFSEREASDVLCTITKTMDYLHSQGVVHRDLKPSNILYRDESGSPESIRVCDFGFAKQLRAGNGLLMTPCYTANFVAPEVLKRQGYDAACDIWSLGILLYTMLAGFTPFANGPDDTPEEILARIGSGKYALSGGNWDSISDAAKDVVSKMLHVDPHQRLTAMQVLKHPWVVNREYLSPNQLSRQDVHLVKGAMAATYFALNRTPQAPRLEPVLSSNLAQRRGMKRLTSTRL

Take `O[C@H]1CC[C@H](Nc2nccc(-c3n[nH]c4ccccc34)n2)CC1`: the inhibition in assay [1] is less than 50%; in assay [2] it was 99%; in [3] it was less than 50%; in assay [4], less than 50%; in [5], 100%; in assay [7], 80%. For the same compound, the inhibition in [8] is 99%; in [9] it was 92%; in assay [10], 94%; in assay [11], 97%; in assay [12], 80%; in assay [13] it was less than 50%. Moreover, the inhibition is 97% in assay [14]; 99% in assay [15]; less than 50% in assay [16]; 95% in [17]; 98% in assay [18]. Moreover, the IC50 in assay [6] was determined as 2.3 µM.
Regarding `O[C@H]1CC[C@H](Nc2nccc(-n3ccc4ccccc43)n2)CC1`, the inhibition in assay [1], in [2], in assay [3], in assay [4], in assay [5] and in [7] was less than 50% each time. The inhibition is less than 50% in [8]; less than 50% in assay [9]; 89% in [10]; less than 50% in assay [11]; less than 50% in assay [12]; less than 50% in [13]. Further, the inhibition was less than 50% in assay [14]; less than 50% in assay [15]; 85% in assay [16]; less than 50% in assay [17]; less than 50% in assay [18]. Further, the IC50 in [6] was found to be 2 µM.
`O[C@H]1CC[C@H](Nc2nccc(-n3ncc4ccccc43)n2)CC1`: the inhibition in assay [1] is less than 50%; in assay [2], less than 50%; in assay [3], less than 50%; in assay [4], less than 50%; in assay [5], 81%; in assay [7], less than 50%. Besides, the inhibition in [8] was 88%; in assay [9], less than 50%; in [10], 94%; in [11], less than 50%; in assay [12], less than 50%; in [13], less than 50%. The inhibition in [14] was less than 50%; in assay [15] it was 73%; in assay [16], 95%; in assay [17] it was less than 50%; in [18], less than 50%. The IC50 in assay [6] worked out at 2.7 µM.
With `O[C@H]1CC[C@H](Nc2nccc(-n3nnc4ccccc43)n2)CC1`, the inhibition was 66% in assay [1]; less than 50% in assay [2]; less than 50% in [3]; less than 50% in assay [4]; less than 50% in assay [5]; less than 50% in assay [7]. Moreover, the inhibition in assay [8] was less than 50%; in [9], less than 50%; in assay [10], 88%; in assay [11], less than 50%; in assay [12], less than 50%; in assay [13], less than 50%. The inhibition was 77% in [14]; 95% in assay [15]; 88% in assay [16]; less than 50% in assay [17]; less than 50% in assay [18]. In assay [6], the IC50 was found to be 0.79 µM.
For the compound `O=C([C@H]1CC[C@H](Nc2nccc(-n3nnc4ccccc43)n2)CC1)N1CCOCC1`, the inhibition is less than 50% in assay [1]; less than 50% in assay [2]; less than 50% in assay [3]; less than 50% in assay [4]; 93% in assay [5]; less than 50% in [7]. For the same compound, the inhibition in assay [8], in [9], in [10], in assay [11], in assay [12] and in assay [13] was less than 50% throughout. In addition, the inhibition in [14] was 90%; in [15], 100%; in [16], less than 50%; in assay [17], less than 50%; in assay [18], less than 50%. Further, in [6], the half-maximal inhibitory concentration (IC50) is 1.8 µM.
In the case of `CS(=O)(=O)CCCOc1cccc2c1ccn2-c1ccnc(N[C@H]2CC[C@H](C(=O)N3CCC(O)CC3)CC2)n1`, the inhibition in [5] was more than 85%. In addition, in assay [6], the IC50 came out at 1.1 µM.
With `N[C@H]1CC[C@H](Nc2nccc(-n3nnc4ccccc43)n2)CC1`, the inhibition is less than 50% in assay [1]; less than 50% in [2]; less than 50% in assay [3]; less than 50% in [4]; 83% in [5]; less than 50% in assay [7]. The inhibition in assay [8] is less than 50%; in assay [9], less than 50%; in [10] it was 84%; in assay [11], less than 50%; in [12] it was less than 50%; in assay [13], less than 50%. In addition, the inhibition in assay [14] is 84%; in assay [15], 91%; in assay [16], 92%; in [17] it was less than 50%; in [18], less than 50%. Also, the IC50 in assay [6] was determined as 0.54 µM.

As usually defined, the inhibition is the percentage by which the read-out fell short of the control. As a reminder, the IC50 is the midpoint of a concentration-inhibition curve.

For the origin of these results see ChEMBL document CHEMBL2424622, “Development of amino-pyrimidine inhibitors of c-Jun N-terminal kinase (JNK): kinase profiling guided optimization of a 1,2,3-benzotriazole lead” (Bioorg Med Chem Lett, 2013).
